From ChEMBL document CHEMBL1154890, “Synthesis, cytotoxicity, antiviral activity and interferon inducing ability of 6-(2-aminoethyl)-6H-indolo[2,3-b]quinoxalines” (Eur J Med Chem, 2010)

Key:
[1] = Selectivity index, CC50 for pig EPT cells to IC50 for Vesicular stomatitis virus treated 24 hrs before viral infection; assay type: functional
Method in brief: (§1)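 SI = CC₅₀/IC₅₀ for each cell line and each regimen (treatment 24 h before or immediately after VSV infection). For CC₅₀, the medium on EPT or L929 monolayers was replaced with maintenance medium containing 5% newborn calf serum plus compound at 1–1000. After 24–48 h at 37 °C, 5% CO₂, cells were stained with 0.5% crystal violet in 70% ethanol and read at 540/620. CC₅₀ is the concentration giving 50% monolayer destruction.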

[2] = tested on: Vesicular stomatitis virus; assay: Antiviral activity against Vesicular stomatitis virus infected in EPT cells assessed as inhibition of virus-induced cytopathic effect treated immediately after viral infection measured after 24 hrs; assay type: functional, organism-based
Method in brief: (§2)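 VSV grown in EPT or L929 cells to about 10⁶ ID₅₀/0.1 mL. Compounds in serial double dilution were added to cell monolayers at 37 °C, 5% CO₂, either 24 h before infection (preventive) or immediately after it (therapeutic). VSV was then added and cultures held 24 h. Cytopathic effect was scored microscopically. IC₅₀ is reported as −lg molar concentration giving 50% inhibition of cytopathic action, with confidence interval at P < 0.05.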

[3] = tested on: Vesicular stomatitis virus; assay: Antiviral activity against Vesicular stomatitis virus in EPT cells assessed as inhibition of virus-induced cytopathic effect treated 24 hrs before viral infection measured after 24 hrs; assay type: functional, organism-based; method in brief: as §2
[4] = Cytotoxicity against pig EPT cells after 24 to 48 hrs; assay type: cell-based, Sus scrofa; details: for CC50: EPT cells; for pCC50: ept
Method in brief: (§3)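 Monolayers at 37 °C, 5% CO₂; growth medium (L929: Eagle's MEM, EPT: Medium 199; both with 10% calf embryo serum and kanamycin, plus glutamine for L929) replaced by maintenance medium with 5% newborn calf serum holding compound at 1–1000. Read at 24–48 h after 0.5% crystal violet/70% ethanol staining, 540/620 nm. CC₅₀ = 50% monolayer destruction, given as −lg (M), confidence interval at P < 0.05.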

[5] = Induction of IFN activity in pig EPT cells assessed as interferon titer at 1.5 uM after 24 hrs by microscopical method; assay type: functional, Sus scrofa
Method in brief: (§4)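 Compounds were added to murine fibroblast L929 or piglet testicular EPT cells. Supernatant was taken after 24 and 48 h at 37 °C, 5% CO₂. IFN titers in the supernatant were then determined on L929 and EPT cell cultures.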

[6] = (§5) Cytotoxicity against mouse L929 cells after 24 to 48 hrs; assay type: cell-based; details: L929 cells; method in brief: as §3
[7] = Selectivity index, CC50 for mouse L929 cells to IC50 for Vesicular stomatitis virus treated immediately after viral infection; assay type: functional; method in brief: as §1
[8] = Selectivity index, CC50 for […] EPT cells to IC50 for Vesicular stomatitis virus treated immediately after viral infection; assay type: functional; method in brief: as §1
[9] = tested on: L929; assay: Induction of IFN activity in mouse L929 cells assessed as interferon titer at 1.1 uM after 24 hrs by microscopical method; assay type: functional; method in brief: as §4
[10] = tested on: Vesicular stomatitis virus; assay: Antiviral activity against Vesicular stomatitis virus in mouse L929 cells assessed as inhibition of virus-induced cytopathic effect treated 24 hrs before viral infection measured after 24 hrs; assay type: functional, organism-based; method in brief: as §2
[11] = Selectivity index, CC50 for mouse L929 cells to IC50 for Vesicular stomatitis virus treated 24 hrs before viral infection; assay type: functional; method in brief: as §1
[12] = tested on: Vesicular stomatitis virus; assay: Antiviral activity against Vesicular stomatitis virus infected in mouse L929 cells assessed as inhibition of virus-induced cytopathic effect treated immediately after viral infection measured after 24 hrs; assay type: functional, organism-based; details: L929, 24 h; method in brief: as §2
[13] = Ratio of tilorone CC50 for […] EPT cells to IC50 for Vesicular stomatitis virus treated 24 hrs before viral infection over compound CC50 for […] EPT cells to IC50 for Vesicular stomatitis virus treated 24 hrs before viral infection
[14] = tested on: L929; assay: as §5; assay type: cell-based; details: l929; method in brief: as §3

c1ccc2nc3c(nc2c1)c1ccccc1n3CCN1CCCC1
Ratio CC50/IC50 [1]: 60 | IC50 [2]: 4.07 µM | IC50 [3]: 2.69 µM | CC50 [4]: 162 µM | Activity [5]: 64 | CC50 [6]: 75.9 µM | Ratio CC50/IC50 [7]: 468 | Ratio CC50/IC50 [8]: 40 | Activity [9]: 32 | IC50 [10]: 1.32 µM | Ratio CC50/IC50 [11]: 59 | IC50 [12]: 2.24 µM

CN(C)CCn1c2ccccc2c2nc3ccccc3nc21
Ratio CC50/IC50 [1]: 56 | IC50 [2]: 9.55 µM | IC50 [3]: 1.45 µM | CC50 [4]: 81.3 µM | Activity [5]: 32 | CC50 [6]: 91.2 µM | Ratio CC50/IC50 [7]: 58 | Ratio CC50/IC50 [8]: 9 | Activity [9]: 16 | IC50 [10]: 1.45 µM | Ratio CC50/IC50 [11]: 63 | IC50 [12]: 11.2 µM

CCCN(CCC)CCn1c2ccccc2c2nc3ccccc3nc21
Ratio CC50/IC50 [1]: 55 | IC50 [2]: 6.61 µM | IC50 [3]: 2.69 µM | CC50 [4]: 148 µM | Activity [5]: 32 | CC50 [6]: 219 µM | Ratio CC50/IC50 [7]: 158 | Ratio CC50/IC50 [8]: 23 | Activity [9]: 8 | IC50 [10]: 1.29 µM | Ratio CC50/IC50 [11]: 169 | IC50 [12]: 3.55 µM

CN1CCN(CCn2c3ccccc3c3nc4ccccc4nc32)CC1
Ratio CC50/IC50 [1]: 57 | IC50 [2]: 4.68 µM | IC50 [3]: 1.45 µM | CC50 [4]: 81.3 µM | Activity [5]: 32 | CC50 [6]: 97.7 µM | Ratio CC50/IC50 [7]: 46 | Ratio CC50/IC50 [8]: 17 | Activity [9]: 4 | IC50 [10]: 1.38 µM | Ratio CC50/IC50 [11]: 71 | IC50 [12]: 4.79 µM

c1ccc2nc3c(nc2c1)c1ccccc1n3CCN1CCOCC1
Ratio CC50/IC50 [1]: 1258 | Ratio [13]: 15 | IC50 [3]: 1.62 µM | pCC50 [4]: 2.69 | Activity [5]: 16 | pCC50 [14]: 2.97 | Ratio CC50/IC50 [7]: 17 | Activity [9]: 8 | IC50 [10]: 1.62 µM | Ratio CC50/IC50 [11]: 659 | IC50 [12]: 4.47 µM

CCN(CC)CCOc1ccc2c(c1)C(=O)c1cc(OCCN(CC)CC)ccc1-2.Cl.Cl [TILORONE HYDROCHLORIDE]
Ratio CC50/IC50 [1]: 80 | IC50 [2]: 13.5 µM | IC50 [3]: 1.32 µM | CC50 [4]: 107 µM | Activity [5]: 32 | CC50 [6]: 112 µM | Ratio CC50/IC50 [7]: 10 | Ratio CC50/IC50 [8]: 10 | Activity [9]: 32 | IC50 [10]: 1.45 µM | Ratio CC50/IC50 [11]: 80 | IC50 [12]: 13.8 µM

c1ccc2nc3c(nc2c1)c1ccccc1n3CCN1CCCCCC1
Ratio CC50/IC50 [1]: 49 | IC50 [2]: 7.94 µM | IC50 [3]: 2.69 µM | CC50 [4]: 132 µM | Activity [5]: 32 | CC50 [6]: 145 µM | Ratio CC50/IC50 [7]: 62 | Ratio CC50/IC50 [8]: 17 | Activity [9]: 64 | IC50 [10]: 1.29 µM | Ratio CC50/IC50 [11]: 110 | IC50 [12]: 3.8 µM

c1ccc2nc3c(nc2c1)c1ccccc1n3CCN1CCCCC1
Ratio CC50/IC50 [1]: 323 | IC50 [2]: 5.62 µM | IC50 [3]: 2.88 µM | CC50 [4]: 933 µM | Activity [5]: 32 | CC50 [6]: 178 µM | Ratio CC50/IC50 [7]: 224 | Ratio CC50/IC50 [8]: 164 | Activity [9]: 64 | IC50 [10]: 1.35 µM | Ratio CC50/IC50 [11]: 132 | IC50 [12]: 2.57 µM

CC1CCCCN1CCn1c2ccccc2c2nc3ccccc3nc21 (stereo unspecified)
Ratio CC50/IC50 [1]: 149 | IC50 [2]: 4.07 µM | IC50 [3]: 2.63 µM | CC50 [4]: 398 µM | Activity [5]: 32 | CC50 [6]: 234 µM | Ratio CC50/IC50 [7]: 74 | Ratio CC50/IC50 [8]: 98 | Activity [9]: 32 | IC50 [10]: 1.26 µM | Ratio CC50/IC50 [11]: 185 | IC50 [12]: 1.91 µM

CC1CCN(CCn2c3ccccc3c3nc4ccccc4nc32)CC1
Ratio CC50/IC50 [1]: 1783 | Ratio [13]: 20 | IC50 [2]: 20 µM | IC50 [3]: 1.58 µM | pCC50 [4]: 2.55 | Activity [5]: 32 | CC50 [6]: 575 µM | Ratio CC50/IC50 [7]: 78 | Ratio CC50/IC50 [8]: 142 | Activity [9]: 8 | IC50 [10]: 1.62 µM | Ratio CC50/IC50 [11]: 358 | IC50 [12]: 2.29 µM

CCCCN(CC)CCn1c2ccccc2c2nc3ccccc3nc21
Ratio CC50/IC50 [1]: 6 | IC50 [2]: 13.2 µM | IC50 [3]: 13.2 µM | CC50 [4]: 83.2 µM | Activity [5]: 8 | CC50 [6]: 174 µM | Ratio CC50/IC50 [7]: 27 | Ratio CC50/IC50 [8]: 6 | Activity [9]: 8 | IC50 [10]: 3.16 µM | Ratio CC50/IC50 [11]: 54 | IC50 [12]: 3.39 µM

CCN(CC)CCn1c2ccccc2c2nc3ccccc3nc21
Ratio CC50/IC50 [1]: 139 | IC50 [2]: 6.17 µM | IC50 [3]: 3.39 µM | CC50 [4]: 457 µM | Activity [5]: 32 | CC50 [6]: 646 µM | Ratio CC50/IC50 [7]: 79 | Ratio CC50/IC50 [8]: 76 | Activity [9]: 64 | IC50 [10]: 1.29 µM | Ratio CC50/IC50 [11]: 499 | IC50 [12]: 2.19 µM

CCCCN(C)CCn1c2ccccc2c2nc3ccccc3nc21
Ratio CC50/IC50 [1]: 68 | IC50 [2]: 4.79 µM | IC50 [3]: 3.02 µM | CC50 [4]: 204 µM | Activity [5]: 32 | CC50 [6]: 562 µM | Ratio CC50/IC50 [7]: 41 | Ratio CC50/IC50 [8]: 43 | Activity [9]: 16 | IC50 [10]: 1.45 µM | Ratio CC50/IC50 [11]: 388 | IC50 [12]: 2.34 µM
